Measurements as given in paper PMC5084670 (Cancer Science, 2016).

Assay: Phase I dose-escalation study: safety, adverse events
Assay type: in vivo, human
Outline: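 Oral test compound was given once daily in 28-day cycles after a 7-day single-dose run-in, in Japanese and Hong Kong/Taiwan groups escalated separately. Toxicity was graded by CTCAE v3.0 using laboratory tests, physical examination, vital signs, weight and periodic ECG. DLTs were grade 3–4 events over the run-in plus cycle 1. MTD was set by an adaptive Bayesian logistic regression model with overdose control.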

[1] = group 2, 400 mg q.d. (n = 12), All grades
[2] = group 2, 400 mg q.d. (n = 12), Grade 3
[3] = group 2, 400 mg q.d. (n = 12), Grade 4
[4] = group 2, 600 mg q.d. (n = 8), All grades
[5] = group 2, 600 mg q.d. (n = 8), Grade 3
[6] = group 2, 600 mg q.d. (n = 8), Grade 4
[7] = group 2, 800 mg q.d. (n = 4), All grades

Cc1c(C(=O)Nc2ccc(N3C[C@@H](C)O[C@@H](C)C3)nc2)cccc1-c1ccc(OC(F)(F)F)cc1 [Sonidegib]
Dysgeusia (drug-related adverse event) [1]: 2 (17) n (%) | Fatigue (drug-related adverse event) [1]: 4 (33) n (%) | Hepatic function abnormal (drug-related adverse event) [1]: 2 (17) n (%) | Muscular weakness (drug-related adverse event) [1]: 0 (0) n (%) | Myalgia (drug-related adverse event) [1]: 2 (17) n (%) | Nausea (drug-related adverse event) [1]: 0 (0) n (%) | Pyrexia (drug-related adverse event) [1]: 0 (0) n (%) | Vomiting (drug-related adverse event) [1]: 0 (0) n (%) | Blood creatine kinase increased (drug-related adverse event) [2]: 1 (8) n (%) | Decreased appetite (drug-related adverse event) [2]: 0 (0) n (%) | Diarrhea (drug-related adverse event) [2]: 0 (0) n (%) | Dizziness (drug-related adverse event) [2]: 0 (0) n (%) | Dysgeusia (drug-related adverse event) [2]: 0 (0) n (%) | Fatigue (drug-related adverse event) [2]: 0 (0) n (%) | Hepatic function abnormal (drug-related adverse event) [2]: 0 (0) n (%) | Muscular weakness (drug-related adverse event) [2]: 0 (0) n (%) | Myalgia (drug-related adverse event) [2]: 0 (0) n (%) | Nausea (drug-related adverse event) [2]: 0 (0) n (%) | Pyrexia (drug-related adverse event) [2]: 0 (0) n (%) | Vomiting (drug-related adverse event) [2]: 0 (0) n (%) | Blood creatine kinase increased (drug-related adverse event) [3]: 1 (8) n (%) | Decreased appetite (drug-related adverse event) [3]: 0 (0) n (%) | Diarrhea (drug-related adverse event) [3]: 0 (0) n (%) | Dizziness (drug-related adverse event) [3]: 0 (0) n (%) | Dysgeusia (drug-related adverse event) [3]: 0 (0) n (%) | Fatigue (drug-related adverse event) [3]: 0 (0) n (%) | Hepatic function abnormal (drug-related adverse event) [3]: 0 (0) n (%) | Muscular weakness (drug-related adverse event) [3]: 0 (0) n (%) | Myalgia (drug-related adverse event) [3]: 0 (0) n (%) | Nausea (drug-related adverse event) [3]: 0 (0) n (%) | Pyrexia (drug-related adverse event) [3]: 0 (0) n (%) | Vomiting (drug-related adverse event) [3]: 0 (0) n (%) | Blood creatine kinase increased (drug-related adverse event) [4]: 3 (38) n (%) | Decreased appetite (drug-related adverse event) [4]: 3 (38) n (%) | Diarrhea (drug-related adverse event) [4]: 1 (13) n (%) | Dizziness (drug-related adverse event) [4]: 1 (13) n (%) | Dysgeusia (drug-related adverse event) [4]: 3 (38) n (%) | Fatigue (drug-related adverse event) [4]: 1 (13) n (%) | Hepatic function abnormal (drug-related adverse event) [4]: 2 (25) n (%) | Muscular weakness (drug-related adverse event) [4]: 1 (13) n (%) | Myalgia (drug-related adverse event) [4]: 3 (38) n (%) | Nausea (drug-related adverse event) [4]: 3 (38) n (%) | Pyrexia (drug-related adverse event) [4]: 1 (13) n (%) | Vomiting (drug-related adverse event) [4]: 2 (25) n (%) | Blood creatine kinase increased (drug-related adverse event) [5]: 0 (0) n (%) | Decreased appetite (drug-related adverse event) [5]: 0 (0) n (%) | Diarrhea (drug-related adverse event) [5]: 0 (0) n (%) | Dizziness (drug-related adverse event) [5]: 0 (0) n (%) | Dysgeusia (drug-related adverse event) [5]: 0 (0) n (%) | Fatigue (drug-related adverse event) [5]: 0 (0) n (%) | Hepatic function abnormal (drug-related adverse event) [5]: 1 (13) n (%) | Muscular weakness (drug-related adverse event) [5]: 0 (0) n (%) | Myalgia (drug-related adverse event) [5]: 1 (13) n (%) | Nausea (drug-related adverse event) [5]: 0 (0) n (%) | Pyrexia (drug-related adverse event) [5]: 0 (0) n (%) | Vomiting (drug-related adverse event) [5]: 0 (0) n (%) | Blood creatine kinase increased (drug-related adverse event) [6]: 1 (13) n (%) | Decreased appetite (drug-related adverse event) [6]: 0 (0) n (%) | Diarrhea (drug-related adverse event) [6]: 0 (0) n (%) | Dizziness (drug-related adverse event) [6]: 0 (0) n (%) | Dysgeusia (drug-related adverse event) [6]: 0 (0) n (%) | Fatigue (drug-related adverse event) [6]: 0 (0) n (%) | Hepatic function abnormal (drug-related adverse event) [6]: 0 (0) n (%) | Muscular weakness (drug-related adverse event) [6]: 0 (0) n (%) | Myalgia (drug-related adverse event) [6]: 0 (0) n (%) | Nausea (drug-related adverse event) [6]: 0 (0) n (%) | Pyrexia (drug-related adverse event) [6]: 0 (0) n (%) | Vomiting (drug-related adverse event) [6]: 0 (0) n (%) | DLT in cycle 1 (creatine kinase elevation) (group 2, 800 mg): single DLT | Blood creatine kinase increased (drug-related adverse event) [7]: 3 (75) n (%) | Decreased appetite (drug-related adverse event) [7]: 2 (50) n (%) | Diarrhea (drug-related adverse event) [7]: 1 (25) n (%) | Dizziness (drug-related adverse event) [7]: 1 (25) n (%) | Dysgeusia (drug-related adverse event) [7]: 1 (25) n (%) | Fatigue (drug-related adverse event) [7]: 3 (75) n (%)
